Results reported in ChEMBL document CHEMBL1125337, “Synthesis and antibacterial activity of a series of basic amides of teicoplanin and deglucoteicoplanin with polyamines” (J Med Chem, 1992).
≈ marks a conversion by molar mass, not a printed value.

Key:
[1] = system: Streptococcus pneumoniae; experiment: Minimum inhibitory concentration against Streptococcus pneumoniae L 44; assay type: functional
How it was run: (§1)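 MIC (µg/mL) by microbroth dilution in Todd-Hewitt broth, final inoculum 10^4 cfu/mL, incubated 24 h at 37 °C in air.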

[2] = system: Streptococcus pyogenes; experiment: Efficacy of compound administered perorally against Streptococcus pyogenes L 49 Septicemia in mouse; assay type: functional; conditions: po
How it was run: (§2)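 Mice were infected intraperitoneally with about 10^5 Strep. pyogenes L 49 cells, about 100 times the 50% lethal dose. Groups of 5–8 mice were treated once right after challenge, by the route stated in the line. ED50 (mg/kg) was derived from percentage survival at each dose on day 7 (Spearman-Kärber).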

[3] = system: Staphylococcus epidermidis; experiment: Minimum inhibitory concentration against Staphylococcus epidermidis ATCC 12228; assay type: functional
How it was run: (§3)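 MIC (µg/mL) by microbroth dilution in Iso-Sensitest broth; final inoculum 10^4 cfu/mL; 24 h at 37 °C in air.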

[4] = system: Staphylococcus haemolyticus; experiment: Minimum inhibitory concentration against Staphylococcus haemolyticus L 602; assay type: functional; how it was run: as §3
[5] = system: Streptococcus pyogenes; experiment: Minimum inhibitory concentration against Streptococcus pyogenes L 49; assay type: functional; how it was run: as §1
[6] = Association constant to Ac2-L-Lys-D-Ala-D-Ala determined at pH 9; Value ranges from (9.5E4-3.5E5)
[7] = system: Staphylococcus aureus; experiment: Minimum inhibitory concentration against Staphylococcus aureus L 165; assay type: functional; how it was run: as §3
[8] = system: Streptococcus pyogenes; experiment: Efficacy of compound administered subcutaneously against Streptococcus pyogenes L 49 Septicemia in mouse; assay type: functional; conditions: sc; how it was run: as §2
[9] = system: Enterococcus faecalis; experiment: Minimum inhibitory concentration against Enterococcus faecalis ATCC 7080; assay type: functional
How it was run: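 Microbroth dilution MIC (µg/mL), final inoculum 10^4 cfu/mL, incubated 24 h at 37 °C in air.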

## CC(=O)N[C@@H]1[C@H](O[C@@H]2c3ccc(c(Cl)c3)Oc3cc4cc(c3O[C@@H]3O[C@@H](CO)[C@@H](O)[C@H](O)[C@@H]3NC(=O)CCCCCCC(C)C)Oc3ccc(cc3Cl)C[C@H]3NC(=O)[C@H](N)c5ccc(O)c(c5)Oc5cc(O)cc(c5)[C@H](NC3=O)C(=O)N[C@H]4C(=O)N[C@H]3C(=O)N[C@@H]2C(=O)N[C@H](C(=O)NCCCN2CCCCN(CCCN)CCCC2)c2cc(O)cc(O[C@H]4O[C@H](CO)[C@@H](O)[C@@H](O)[C@@H]4O)c2-c2cc3ccc2O)O[C@@H](CO)[C@@H](O)[C@@H]1O
[1]
  MIC: 0.125 µg/mL (≈ 0.059 µM)
[2]
  ED50: 60 mg/kg
[3]
  MIC: 0.063 µg/mL (≈ 0.0297 µM)
[4]
  MIC: 0.125 µg/mL (≈ 0.059 µM)
[5]
  MIC: 0.063 µg/mL (≈ 0.0297 µM)
[6]
  Ka: 350000 M⁻¹
[7]
  MIC: 0.25 µg/mL (≈ 0.118 µM)
[8]
  ED50: 0.06 mg/kg
[9]
  MIC: 0.125 µg/mL (≈ 0.059 µM)

## CC(=O)N[C@@H]1[C@H](O[C@@H]2c3ccc(c(Cl)c3)Oc3cc4cc(c3O[C@@H]3O[C@@H](CO)[C@@H](O)[C@H](O)[C@@H]3NC(=O)CCCCCCC(C)C)Oc3ccc(cc3Cl)C[C@H]3NC(=O)[C@H](N)c5ccc(O)c(c5)Oc5cc(O)cc(c5)[C@H](NC3=O)C(=O)N[C@H]4C(=O)N[C@H]3C(=O)N[C@@H]2C(=O)N[C@H](C(=O)NCCCNCCCCN)c2cc(O)cc(O[C@H]4O[C@H](CO)[C@@H](O)[C@@H](O)[C@@H]4O)c2-c2cc3ccc2O)O[C@@H](CO)[C@@H](O)[C@@H]1O
[1]
  MIC: 0.125 µg/mL (≈ 0.0623 µM)
[2]
  ED50: 81 mg/kg
[3]
  MIC: 0.063 µg/mL (≈ 0.0314 µM)
[4]
  MIC: 0.125 µg/mL (≈ 0.0623 µM)
[5]
  MIC: 0.063 µg/mL (≈ 0.0314 µM)
[6]
  Ka: 350000 M⁻¹
[7]
  MIC: 0.125 µg/mL (≈ 0.0623 µM)
[8]
  ED50: 0.05 mg/kg
[9]
  MIC: 0.125 µg/mL (≈ 0.0623 µM)

## CC(=O)N[C@@H]1[C@H](O[C@@H]2c3ccc(c(Cl)c3)Oc3cc4cc(c3O[C@@H]3O[C@@H](CO)[C@@H](O)[C@H](O)[C@@H]3NC(=O)CCCCCCC(C)C)Oc3ccc(cc3Cl)C[C@H]3NC(=O)[C@H](N)c5ccc(O)c(c5)Oc5cc(O)cc(c5)[C@H](NC3=O)C(=O)N[C@H]4C(=O)N[C@H]3C(=O)N[C@@H]2C(=O)N[C@H](C(=O)NCCCNCCCCNCCCN)c2cc(O)cc(O[C@H]4O[C@H](CO)[C@@H](O)[C@@H](O)[C@@H]4O)c2-c2cc3ccc2O)O[C@@H](CO)[C@@H](O)[C@@H]1O
[1]
  MIC: 0.125 µg/mL (≈ 0.0606 µM)
[2]
  ED50: 81 mg/kg
[3]
  MIC: 0.063 µg/mL (≈ 0.0305 µM)
[4]
  MIC: 0.125 µg/mL (≈ 0.0606 µM)
[5]
  MIC: 0.063 µg/mL (≈ 0.0305 µM)
[6]
  Ka: 350000 M⁻¹
[7]
  MIC: 0.125 µg/mL (≈ 0.0606 µM)
[8]
  ED50: 0.03 mg/kg
[9]
  MIC: 0.125 µg/mL (≈ 0.0606 µM)

## CC(=O)N[C@@H]1[C@H](O[C@@H]2c3ccc(c(Cl)c3)Oc3cc4cc(c3O[C@@H]3O[C@@H](CO)[C@@H](O)[C@H](O)[C@@H]3NC(=O)CCCCCCC(C)C)Oc3ccc(cc3Cl)C[C@H]3NC(=O)[C@H](N)c5ccc(O)c(c5)Oc5cc(O)cc(c5)[C@H](NC3=O)C(=O)N[C@H]4C(=O)N[C@H]3C(=O)N[C@@H]2C(=O)N[C@H](C(=O)NCCCN2CCCCNCCCC2)c2cc(O)cc(O[C@H]4O[C@H](CO)[C@@H](O)[C@@H](O)[C@@H]4O)c2-c2cc3ccc2O)O[C@@H](CO)[C@@H](O)[C@@H]1O
[1]
  MIC: 0.125 µg/mL (≈ 0.0606 µM)
[2]
  ED50: 90 mg/kg
[3]
  MIC: 0.063 µg/mL (≈ 0.0306 µM)
[4]
  MIC: 0.125 µg/mL (≈ 0.0606 µM)
[5]
  MIC: 0.063 µg/mL (≈ 0.0306 µM)
[6]
  Ka: 350000 M⁻¹
[7]
  MIC: 0.125 µg/mL (≈ 0.0606 µM)
[8]
  ED50: 0.08 mg/kg
[9]
  MIC: 0.125 µg/mL (≈ 0.0606 µM)

## CC(=O)N[C@@H]1[C@H](O[C@@H]2c3ccc(c(Cl)c3)Oc3cc4cc(c3O[C@@H]3O[C@@H](CO)[C@@H](O)[C@H](O)[C@@H]3NC(=O)CCCCCCC(C)C)Oc3ccc(cc3Cl)C[C@H]3NC(=O)[C@H](N)c5ccc(O)c(c5)Oc5cc(O)cc(c5)[C@H](NC3=O)C(=O)N[C@H]4C(=O)N[C@H]3C(=O)N[C@@H]2C(=O)N[C@H](C(=O)NCCNCCCNCCN)c2cc(O)cc(O[C@H]4O[C@H](CO)[C@@H](O)[C@@H](O)[C@@H]4O)c2-c2cc3ccc2O)O[C@@H](CO)[C@@H](O)[C@@H]1O
[1]
  MIC: 0.125 µg/mL (≈ 0.0618 µM)
[3]
  MIC: 0.063 µg/mL (≈ 0.0312 µM)
[4]
  MIC: 0.125 µg/mL (≈ 0.0618 µM)
[5]
  MIC: 0.063 µg/mL (≈ 0.0312 µM)
[6]
  Ka: 350000 M⁻¹
[7]
  MIC: 0.125 µg/mL (≈ 0.0618 µM)
[9]
  MIC: 0.125 µg/mL (≈ 0.0618 µM)

## CC(=O)N[C@@H]1[C@H](O[C@@H]2c3ccc(c(Cl)c3)Oc3cc4cc(c3O[C@@H]3O[C@@H](CO)[C@@H](O)[C@H](O)[C@@H]3NC(=O)CCCCCCC(C)C)Oc3ccc(cc3Cl)C[C@H]3NC(=O)[C@H](N)c5ccc(O)c(c5)Oc5cc(O)cc(c5)[C@H](NC3=O)C(=O)N[C@H]4C(=O)N[C@H]3C(=O)N[C@@H]2C(=O)N[C@H](C(=O)O)c2cc(O)cc(O[C@H]4O[C@H](CO)[C@@H](O)[C@@H](O)[C@@H]4O)c2-c2cc3ccc2O)O[C@@H](CO)[C@@H](O)[C@@H]1O
[1]
  MIC: 0.063 µg/mL (≈ 0.0335 µM)
[2]
  ED50: > 170 mg/kg
[3]
  MIC: 0.125 µg/mL (≈ 0.0665 µM)
[4]
  MIC: 8 µg/mL (≈ 4.26 µM)
[5]
  MIC: 0.063 µg/mL (≈ 0.0335 µM)
[7]
  MIC: 0.125 µg/mL (≈ 0.0665 µM)
[8]
  ED50: 0.12 mg/kg
[9]
  MIC: 0.125 µg/mL (≈ 0.0665 µM)
